B1: tRNA (parent)
chain: GUUCCGUUGGCGUAAUGGUAACGCGUCUCCCUCCUAAGGAGAAGACUGCGGGUUCGAGUCCCGUACGGAACG

This sample holds only a part of the variants without activity.

The variants in this data set derive from B1. The data set is described as follows: yeast fitness relative to wild type (ratio to wild type); higher = fitter; tRNA-Arg(CCU), competitive growth, 37 C, YPD. In a few lines:
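Amplicons of the tRNA-Arg(CCU) gene were sequenced, 100-nucleotide paired-end, from the start population and from each end population of a pooled yeast competition. The competition, in six parallel replicates, lasted 24 hours in YPD at 37°C. Fitness relative to wild type was calculated from changes in genotype frequencies. Genotypes had to have ≥ 100 starting reads, and estimates < 0.5 were set to 0.5.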
As for A14C A42G G68C, the yeast fitness was not above 0.5. For the variant U13G U32A G48C G51A C61U A69G, the yeast fitness is not above 0.5. For the variant U13C C49U, the yeast fitness was determined as 1.01. With U13C C49G, the yeast fitness was 0.896.

In the case of U13C G51C U54C, the yeast fitness was not above 0.5. Take A14C A20U: the yeast fitness amounted to 0.641. Turning to U13C C31U U54C G58C C61A A69U, the yeast fitness was not above 0.5. Take U13G A37C A70G: the yeast fitness is 0.539. For U13C C31G C33A C66A, the yeast fitness is not above 0.5.

On to A14C A20U C30A C31A G52A G68U, for which the yeast fitness is 0.551. For U13C U26A C27U, the yeast fitness amounted to 0.593. For A14C C24A A40G C49A C61G the value was not above 0.5; for A14C A45G G68C, not above 0.5; for U13C G38A, 0.708. On to A14C A15U U64G C66A, for which the yeast fitness is not above 0.5.

With U13G A21U C22A G25A G52U, the yeast fitness is not above 0.5. For A14C A40C, the yeast fitness turned out to be 0.6.

On to U13G C29U G68C, for which the yeast fitness was not above 0.5. As for U13G A20U, the yeast fitness came out at 1.03. As for A14C A20G C27U C62U, the yeast fitness is not above 0.5. As to A14C C22A U59G C62G, the yeast fitness was not above 0.5. For A14C A15U A40C G48A the value was not above 0.5; for U13C G52A, 0.735.

For U13G G48A A65U, the yeast fitness turned out to be 0.654. As to U13C C55U, the yeast fitness was found to be 0.837. With U13C G63A, the yeast fitness turned out to be 0.937. On to U13C U47C A65G, for which the yeast fitness amounted to 0.766.

In the case of A14C A20U A69U, the yeast fitness came out at 0.532. In the case of A14C A20U A69C it was not above 0.5. For A14C C24U A36G G68C the value was not above 0.5. For the variant A14C C24G U26A A36G A40U A43U, the yeast fitness was not above 0.5. In the case of A14C A65G, the yeast fitness was 0.776. Take U13C C61G G67U: the yeast fitness was 0.6. As to U13C G58A A70C, the yeast fitness was determined as 0.817.

Consider U13C C66G, for which the yeast fitness stood at 0.742. Consider U13C C66A, for which the yeast fitness was determined as 0.556. Consider U13G C24U U28A A42G, for which the yeast fitness is not above 0.5. Take U13C C49G U53C A57C: the yeast fitness is not above 0.5. For A14C C22U G41A C61U C66U, the yeast fitness was not above 0.5. Consider A14C C22U C55U C61G C62G, for which the yeast fitness was not above 0.5. In the case of A14C A15U G18C, the yeast fitness amounted to 0.67.

Take A14C A15C C27U C29A C34G G39A G50C: the yeast fitness was not above 0.5.

U13C U32G G39C G52C: the yeast fitness is not above 0.5. Regarding U13G C30G A40G, the yeast fitness was not above 0.5. With A14C A15G G44C C60A, the yeast fitness was not above 0.5. Turning to A14C A57U C62U G67A, the yeast fitness came to 0.508. Regarding U13G C46U U53A, the yeast fitness is not above 0.5.

U13C U26C A65C: the yeast fitness was 0.661. In the case of U13C G44A it was 0.827. For U13C G44C, the yeast fitness worked out at 0.913. Consider U13C G50A, for which the yeast fitness amounted to 0.874. With U13C G48C A57C, the yeast fitness is not above 0.5. In the case of U13C G48C A57G, the yeast fitness was not above 0.5. With U13G G25A A69U, the yeast fitness was found to be 0.798.

For the variant A14C A15G G23C A57C, the yeast fitness is not above 0.5. As to A14C A20C C33G A65C C66U, the yeast fitness stood at 0.758. Consider U13G C22G C30U A36G A40U U54G, for which the yeast fitness is not above 0.5. Take U13G A20U U59A: the yeast fitness was not above 0.5. As for U13G G25A, the yeast fitness is 0.973. For U13G G39C C46U the value was 0.535; for A14C A69U, 0.763; for U13C C46G C62G, not above 0.5. For U13C U19A G51C C55U U64G the value was 0.633. U13C C55U A65U: the yeast fitness is not above 0.5. Turning to U13G C49G G50C C60G C62A, the yeast fitness was not above 0.5. As to A14C A20C C33G A65G, the yeast fitness was not above 0.5.

Take U13C C62A: the yeast fitness is 0.68.

Consider U13C C62U, for which the yeast fitness stood at 1.01. In the case of U13C C31U A57G C60U U64A C66A A69C, the yeast fitness was not above 0.5.

On to A14C C22G G25A C31U G58A, for which the yeast fitness is not above 0.5. As to U13C C49G C62U, the yeast fitness came to 0.533. For U13C U19A A21U C24A U54C U59C A69G the value was not above 0.5. U13G A20G C22G: the yeast fitness was determined as 0.581. A14C A36G A42C: the yeast fitness turned out to be 0.533.

As to U13C G25C C60U C62U, the yeast fitness was not above 0.5. Regarding U13C G25C, the yeast fitness was found to be 0.996. As for U13C G25A, the yeast fitness was found to be 0.902. As to U13G C24A A45G, the yeast fitness was not above 0.5. With U13C C30U C33U A69U A70G, the yeast fitness was 0.568.

For the variant A14C A20C C30A C34G C66A, the yeast fitness is not above 0.5. With U13G C22U C31A A70U, the yeast fitness is not above 0.5. For the variant U13C G48A C61G A69C, the yeast fitness stood at 0.594. For U13G U19G the value was 1.05.

For the variant U13C G23C A70G, the yeast fitness came out at 0.585.

In the case of U13G A20U C22U C24A A45G C55U, the yeast fitness was not above 0.5. Turning to U13C U47C G56C, the yeast fitness is 0.544. On to A14C A20C A42G G44A, for which the yeast fitness turned out to be 0.633. In the case of U13G A20G U28A A70U it was 0.873.

Take U13G C24U C34A C49U G63A: the yeast fitness worked out at 0.554. As to A14C A20U U35C A65G A69U, the yeast fitness was not above 0.5. With A14C A21C C24U A36U A43U G56A G58C C66A, the yeast fitness is not above 0.5. Regarding U13G G58C, the yeast fitness is 0.969. For U13G G58A the value was 1.08. Regarding U13C U64C, the yeast fitness stood at 1.04. U13C C33G G56C: the yeast fitness is not above 0.5. Consider A14C A37G C49G, for which the yeast fitness was not above 0.5. For U13G G44A C46U A69C, the yeast fitness was determined as 0.646. For the variant U13C C60A A70G, the yeast fitness came out at 0.588.

For the variant U13C G23C C49U, the yeast fitness was not above 0.5. Turning to A14C C22A G67C, the yeast fitness was not above 0.5. A14C A37U: the yeast fitness is 0.655. Regarding A14C A37C, the yeast fitness stood at 0.53. Turning to A14C A21C C29G, the yeast fitness is not above 0.5. With U13G U47A G68A, the yeast fitness worked out at 0.737. Regarding U13C G48C, the yeast fitness amounted to 0.906. Regarding U13C C31G U47G U53G C61U G68A, the yeast fitness is 0.591. On to U13G C27A U28A C33U, for which the yeast fitness was not above 0.5.

Take A14C A21U A42C G58C U64A A69C: the yeast fitness was not above 0.5. Consider U13C U59G G68C, for which the yeast fitness was not above 0.5. As to A14C A40U G56C G67U, the yeast fitness was not above 0.5. For U13G U32A C60A G63A, the yeast fitness is not above 0.5. For the variant U13C G25A A69U, the yeast fitness was 0.767. As for U13G C62G, the yeast fitness is 0.726. Regarding U13G C62U, the yeast fitness turned out to be 0.92. For the variant U13G C49U U59C, the yeast fitness is not above 0.5. Regarding U13G C31U U35A A57C, the yeast fitness was found to be 0.61. As to U13G U16C C55A, the yeast fitness is not above 0.5. As for U13C G44A A69U, the yeast fitness came out at 0.696. In the case of U13G A70U it was 1.11; in that of U13G A70C, 0.843. In the case of U13G A70G it was 0.831; in that of U13C C60G A69C, not above 0.5; in that of U13C C31U A43G C60G, not above 0.5. For A14C C22G U26G, the yeast fitness was not above 0.5. In the case of U13C U19G A20G C31U G44A, the yeast fitness was not above 0.5. Consider U13C U16G A65G, for which the yeast fitness came to 0.572. Turning to U13C C31U C34U A40G U47A, the yeast fitness was not above 0.5.

Consider U13C U32C, for which the yeast fitness was 0.88. In the case of A14C C22G G25C A42G G44A C61G it was not above 0.5. As for A14C A40C G41C C49U C55A A70U, the yeast fitness is not above 0.5. A14C A45U G48A A69U: the yeast fitness is not above 0.5.

As for U13G U28A C55G C66A, the yeast fitness is 0.63.

As for A14C A43G U64A, the yeast fitness was not above 0.5. Turning to A14C A20C C34U G44C G50C C62U, the yeast fitness is not above 0.5.

As for U13C G25A C31U, the yeast fitness came out at 0.749.

Turning to A14C C22U C34U, the yeast fitness came to 0.79. Consider U13C G18A C66G, for which the yeast fitness was determined as 0.662. Consider A14C C24G, for which the yeast fitness was found to be 0.579. Turning to U13C C31U G41C C61U, the yeast fitness turned out to be 0.53. In the case of U13G A21C C46U G50A U64A A69U, the yeast fitness was not above 0.5. Regarding U13G U35A A37G A43U A45C A65C, the yeast fitness was not above 0.5.

For A14C C24G A45C U59C C61U, the yeast fitness was not above 0.5. For U13G U16C G39C A65G the value was not above 0.5.

On to U13G C22U G44A, for which the yeast fitness amounted to 0.641. Take U13C G56A C66U: the yeast fitness came out at 0.696. In the case of A14C A20C A42G G44A U47C it was not above 0.5; in that of U13G A20C C55U A69U, 0.565. For U13C U28C U47C C55A the value was 0.545; for U13C C34G G67A, not above 0.5; for A14C A21U A40G A65C, 0.621. For A14C A15U C33A A37G the value was 0.596; for A14C A15G A42G A70U, 0.569; for A14C A42G, 0.595. For A14C A42U, the yeast fitness is 0.524. For the variant U13G G68C, the yeast fitness was determined as 0.584.

For U13G C49A C55U C60U C61U, the yeast fitness was not above 0.5. In the case of U13G C29U C33U it was 0.57; in that of U13G U28A C30A A69U, 0.554. As to A14C C22G G52C, the yeast fitness was not above 0.5. On to U13C G38C A43C G51C G56C, for which the yeast fitness turned out to be 0.531. Consider A14C A20U C60G, for which the yeast fitness was found to be 0.571. Take U13G U16G C31G C49U: the yeast fitness is not above 0.5. Take A14C A36U G68A: the yeast fitness was not above 0.5. As for A14C A70C, the yeast fitness was 0.684. Consider A14C A70U, for which the yeast fitness was found to be 0.679. For A14C A40G C62G G68A, the yeast fitness is not above 0.5. In the case of A14C A15C, the yeast fitness was found to be 0.518.
